The EternaBench riboswitch data

Test system: MS2 coat protein
Experiment: apparent Kd, MS2 coat protein; higher = weaker binding; RNA-MaP array; FMN 200 µM where present
Procedure, shortened: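 On Illumina sequencing-chip clusters, designs were transcribed by stalled E. coli RNA polymerase and titrated with SNAP-549-labelled MS2 coat protein (0.7 or 1.5 nM, doubling to 3 µM), without and then with constant ligand, in 100 mM Tris-HCl pH 7.5, 80 mM KCl, 4 mM MgCl2, BSA, DTT, yeast tRNA and Tween-20. Apparent Kd is the median of filtered per-cluster curve fits to green signal normalised to red-channel RNA signal and control-cluster median Fmax.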

[1] = designed as: ON switch for flavin mononucleotide, no ligand
[2] = ligand present: flavin mononucleotide, designed as: ON switch for flavin mononucleotide
[3] = designed as: OFF switch for flavin mononucleotide, no ligand
[4] = ligand present: flavin mononucleotide, designed as: OFF switch for flavin mononucleotide

Sequence	apparent Kd [1] [nM]	apparent Kd [2] [nM]	apparent Kd [3] [nM]	apparent Kd [4] [nM]
AUUUAUUAGUAAGGAUAUACUAGCGAUUAGCUUGUAGAAGGUACAGUCUUAUGUAUAACAUGUUAACAUGAGGAUCACCCAUGU	60.4	27.9		
CGGUCUUGUAACUAUUUGUUUCACAUGAGGAUCACCCAUGUCAGAAGGAGGUACAUCUAUUAGACCUAGGAUAUGACGUGUAAG			27.5	100
GUCUCAGCUGAGGAUAUUAUCUGGCUCGACCGAUAAGAAGGCAGUACAUGAGGAUCACCCAUGUGGUUCGUUCG			37.6	84.9
AGUAUCACAGGAUAUACAUGAGUGAAAAAAGUAAAUCCACUACAUGAGGAUCACCCAUGUAGAAGGGUGAUACA			65.7	57.9
GCCAUCGCGUGAGGAUAUGGCACCGUUUCGGUGCCAGAAGGCAUGUCAAAUGACAUGAGGAUCACCCAUGUAGUUAAGAUGGCA	180	13.2		
AUUAUAUAGUAAGGAUAUAGAUUAUUAUUUUAACAUGAGGAUCACCCAUGUAGCCUUAUGUAUAACUAGAAGGUACAUUUAUUA			47.8	50.5
GACAUACAUGAGGAUCACCCAUGUUCAGAAGGACAAGGAUAUGUGUGGAAACCAUACUAUACAGAAGGUGUCUGUC	37.6	19.9		
AACAGGUUCACAUGAGGAUCACCCAUGUUAGCCUAACGUAGGAGAAGGACGGUAGCUGGGCUGACGUAGGAUAUCCUACUGUGA	9.22	4.8		
GGAGCCGGCCUAGGAUAUUUCAUAUUUAAACAUGAGGAUCACCCAUGUAGGCCAGAAGGCCUUGGGAAGAAGGAGGUCGGCUCC	88.1	17.5		
CAGCAAAAGUAGAAGGCAGUACUGAUUCAGUACUGAGGAUAUACAUGAGGAUCACCCAUGUCUUCCAGCUGAAUAAUAAAAUAA			6.14	45.5
AGCCUACAUGAGGAUCACCCAUGUCAGGAUAUCUCGCGACGUGUCGGGAACACGUUGCAGAGAAGGGACUCGGG			56.4	69.4
UAUAUAUAGUAAGGAUAUGUAUAUAUUUGAUAAACAGAAGGUACUGACAUGAGGAUCACCCAUGUUUUAGUGUGGGCAUGUAGA			62.8	78.6
AAAUUUUGUCAAGGAUAUGUAUAAAAGAGUUGAAAACAUGAGGAUCACCCAUGUAUAUGGUGGGAACAGAAGGUGAAUAAGUAA			190	182
ACAUGAGGAUCACCCAUGUUAUCCGGGACUUCAAUUGUAUCUAGAAGGCUGUCUGCUUGUUAGUCAGAGGAUAUAGAUUCAAAU			12.4	11.1
GGAUAGGACAGAGGAUAUACGUGCUAAAGAUACUAGCAAAAUUUCCUCACAUGAGGAUCACCCAUGUAGAAGGCUGUCCUAUCG			17.8	466
AUGACAUGCAGAGCGCAACGGCGUACAUGAGGAUCACCCAUGUAGGAUAUACUACACAAAGUGUAGUAGAAGGACAUGCGACGG			30.8	50.8
UGUGUCAUCGAGAAGGCCUCAACAUGAGGAUCACCCAUGUUGUAAUAUGGGAGGAUAUCGAUGAUACAGCUACGUUUCGUAGCU	19.2	5.78		
AAGUAGAUCCGAGGAUAUACAAACCGGAAACGGUACAUGAGGAUCACCCAUGUAGAAGGCGGAUCUACAGGUACUAAAGUACCA			5.33	8.68
AAAAACUGAGGAUAUACGAAAAAAAAAAAAAAAAAAAAAAAACAUGAGGAUCACCCAUGUAGAAGGCAGAAAAA			50.4	38
GGACGACACAUCUACAUGAGGAUCACCCAUGUCAAAAGACAUGAGGAUAUGCUACCUAAUUGGUAGCAGAAGGCAUGGUCGUCC	1370	67.2		
AGAUGGUAGAGAGGAUAUCAUGUGCUGACAUGAGGAUCACCCAUGUAGGGACGUCGGUCCAAUUAUGAGAAGGCUCUACCAUCU	85.6	55.9		
AACAUUGACAAGAAGGCAAACAUGAGGAUCACCCAUGUUCUGCAUGUAUAUUGAGGAUAUUGCCAAUGUAUGUGGAUCACCCAA			6.76	14.8
GGCUGGUGACAGCAUCCAUCAAAACAUGAGGAUCACCCAUGUAGAAGGCUGUACGGUUACCGUACAGAGGAUAUACAAUGAUGC			13.7	28.5
GAAAAGGUAGGAUAUACGAAAAAAAAGGGUAGAAAAAAAAAACAUGAGGAUCACCCAUGUAGAAGGACCAAAAG			39.6	93.2
UGCUACCUAGGAUAUACAUGAGGAUCACCCAUGUGAUUCGGUGGCGCGAUCCUUGAAAGUAGAAGGAGGAGCAA			38.4	27.4
GCAGGUUUACGAGGAUAUGGGUGGUACGGACAUGAGGAUCACCCAUGUCUCCCAGAAGGCGUAGCCUAACAAAGAGAACAGGAG	111	19.2		
CAGCGCUGUCGAGAGGAUAUGCGGUGAUGGACAUGAGGAUCACCCAUGUUAGCGAUAGCAUUACUGUAGAAGGCUCUACAGCUGC	30.6	13		
GGGUACUUCGGAGGAUAUCAUGUAAAUACAUGAGGAUCACCCAUGUCGAUGGAGACAUCGGAGAUUGAGAAGGCCGAUGUACCG	171	9.34		

Sequence	apparent Kd [1] [nM]	apparent Kd [2] [nM]	apparent Kd [3] [nM]	apparent Kd [4] [nM]
AACAGGACAGGAUAUACAUGAGGAUCACCCAUGUGAGAAUUAAGUAGAUUACCACAAAGUAGAAGGGUCCUGGA			50.4	87.2
GUGGACGUCGUAGGAUAUGUAGGAUAUUCCUACAUGAGGAUCACCCAUGUUGAAAUGGAAGAAGGACAGAAGGACGAUGUCCAG	58.5	12.7		
AUUAUUUAUAGUUAUUGGUAAUUGACAGAAGGUGAAAGUGUCACAUGAGGAUCACCCAUGUUCUUCAAGGAUAUGUUGGUAUAC	88.3	14		
GAGGUACGAGGAUAUACAUAGAUACAGACACAUGUUCAAGUACAUGAGGAUCACCCAUGUAGAAGGCGUAUAUC			30.1	44.9
GGAUAGGACAGAGGAUAUUCGUGCUAGAGAUACUAGCAAAAUUUCCUCACAUGAGGAUCACCCAUGUAGAAGGCUGUCCUAUCG			5.37	10.3
UUACUUUUACAGAAGGUUUAAUAAUAUAUAAGAGAAGGAUAUGUAACAUGAGGAUCACCCAUGUUUCACCCAUAUGAGGAUCAU			8.12	7.78
UAUCGUUCCGAGGAUAUGAGGCGACUGGCGCGAUCAGAAGGCGGAACAUGAGGAUCACCCAUGUUCCUUACCUU			12.2	20.5
UUUAGAUUCAGAGGAUAUUGAUGUUGUAUUUUACAAGAAGGCUGAUUGGUUUGAAUUGUUUUUUAACAUGAGGAUCACCCAUGU	28.5	20.7		
GUUGUGCGAGGAUAUACUUGGUGUGUCCUGUGCACGUAAUGACAUGAGGAUCACCCAUGUAGAAGGUGCCCAGG			32.8	33.9
UUAUACGUUGAGGAUAUGUCAUUUAGUAUAGUUACAGAAGGCGAUACAUGAGGAUCACCCAUGUUUAUGGGCAU			239	164
CUUUUGUGAGGAUAUCAGUAGUUAAAAAAUAAAAUUACUACUGAGAAGGCACAUGAGGAUCACCCAUGUUCCUC			42.5	308
AUACCUUAUGAGAAGGCGAUUAUGAAACAUGAUCGAGGAUAUCAUGUAAACAUGAGGAUCACCCAUGUAUGGGUAUUAUGGUAC	50	11.6		
GUCAGAAGUGCAGGAUAUGCUGAGGCAUUCGCGGCAGAAGGGCACAUGAGGAUCACCCAUGUAGCCGGGUAUUGUACCUUAUCA			6.36	9.16
ACAGAGGCUGACAUGAGGAUCACCCAUGUUAGAUUGUUAUGUCAGGAUAUUAUCUGGCAACCAGAUGAGAAGGGACCCUCUGUU	21.5	7.68		
UUGGACGUCGUAGGAUAUGUAGGAUAUUCCUACAUGAGGAUCACCCAUGUUGACAUGGAAGAAGGACAGAAGGACGUUGUCCAU	404	5.74		
GGGAAUAAACCCGUCUCCGCUCAACCAGAAGGGCACGAUAAUAUUACAUGAGGAUCACCCAUGUUGCAGGAUAUGGUGAGCCUC	191	52.9		
CGCUACACCCAGAAGGACAUGAGGAUCACCCAUGUAGGAUAUGGGAGACACAGUCCCGUGUAGAGAAACUACGCUAGUGUAGCG	344	112		
AAAACAUGAGGAUCACCCAUGUAAAGAACGGUUAAUAAAUGUGAGGAUAUACUAAAAUUUACGUAGUAGAAGGCACUGGGUACA	20.8	25.1		
GUUGUUACUGAGGAUAUUAUUUUAUUCGACUGAUAAGAAGGCAGUACAUGAGGAUCACCCAUGUGGGUAGCCAG			27.9	170
CUGAGUAGUCAGGAUAUGCUGUACAAAAGUACAGCAGAAGGGAUUACAUGAGGAUCACCCAUGUUUACUUCAUG			44.8	209
CGAUAUAUGAAGGGCUAAUGCCCACAUGAGGAUCACCCAUGUAGAAGGCGAUCCGCAACGCGGAUCGAGGAUAUAUAGUAUACA			9.02	9.66
UUUAUGAAGAUUCGUCAAUACAGUUAGGAUAUGAGAGACAUGAGGAUCACCCAUGUGCAUGUUGAUUAGAAGGAACAAUUAUCU			19.1	16.9
UUUAUUAAUUAAUAUAAUAAGAUCACAUGAGGAUCACCCAUGUAGGAUAUCAGCUCGAUUAGAGCUGAGAAGGACAUAAUUAUA			34.8	110
UUUACUUACGAAGGAUAUGGUUACAUGAGGAUCACCCAUGUAUGUAUAUUGAUCUAGUAUUUUAACCAGAAGGUCGUGAUUUUU			34.4	46.6
UAUAUGUCAGGAUAUCGAUUGGUACGGAAUUCGGUACUGGUUGAGAAGGGACAUGAGGAUCACCCAUGUUUUUC			38.5	228
GGUACCAUCACAGGAUAUGCUAUCCUUUGGGUAGCAGAAGGGUGAUAACAUGAGGAUCACCCAUGUGGUACCGGGCGUGAGCCC	1030	197		
GCAUGCGUUCGAGGAUAUCGGUGAGAAACGGAACGAGAAGGCGAUCGAAUGUCUCAUCUUAUGAACAUGAGGAUCACCCAUGUA	299	83.2		
